Screening results as filed in PubChem.
This is a sample that favours compounds with a hit; in the whole collection about 0.64% have one here.
PMI act: activators of human phosphomannose isomerase. purified human PMI, coupled resazurin fluorescence, 20 min; hits give high values; 1 = vehicle control, 0 substrate-free wells. actives 0.005% (n = 190,000). P34949. activation factor at 20 µM;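 active means activation factor of 2 or more at 20 µM, relative to plate controls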
Target sequence (P34949 whole entry, looked up): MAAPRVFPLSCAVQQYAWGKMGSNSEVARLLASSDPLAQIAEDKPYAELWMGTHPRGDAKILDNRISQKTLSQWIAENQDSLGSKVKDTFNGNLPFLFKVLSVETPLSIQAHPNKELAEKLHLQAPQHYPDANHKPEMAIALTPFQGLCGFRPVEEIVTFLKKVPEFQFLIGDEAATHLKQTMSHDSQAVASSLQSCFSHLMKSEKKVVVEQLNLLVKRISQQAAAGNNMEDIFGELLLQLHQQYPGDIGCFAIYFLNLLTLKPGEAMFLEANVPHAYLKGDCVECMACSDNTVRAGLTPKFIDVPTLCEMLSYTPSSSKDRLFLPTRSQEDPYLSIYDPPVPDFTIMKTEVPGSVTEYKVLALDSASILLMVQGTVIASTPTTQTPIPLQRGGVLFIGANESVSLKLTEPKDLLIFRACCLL
TNAP inh hiacc: inhibitors of human TNAP at high phosphate acceptor concentration | purified TNAP, CDP-star luminescence, 1 M DEA | inhibition, % at 20 µM | actives 0.03% (n = 200,000) | P05186 | AID 1135;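 active means over 50% inhibition of tissue-nonspecific alkaline phosphatase at 20 µM in the single-dose screen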;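 further: plate controls were DMSO wells for no effect and EDTA-quenched wells as full inhibition for full effect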
PMI act hi M6P: increases human PMI activity with near-saturating mannose 6-phosphate; P34949; coupled PMI enzyme assay, resazurin fluorescence, 20 min; hits give high values; 1 = untreated enzyme, 0 = substrate-free blank; activation factor at 20 µM; actives 0.34% (n = 190,000); AID 1216;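 active means activation factor of 2 or more at 20 µM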
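Test system: human phosphomannose isomerase with PGI, G6PDH, diaphorase coupling enzymes / Doses: 20 µM compound, 1% DMSO / Times: enzyme reaction with compound 20 min at room temperature / Measured by: Diaphorase-driven resazurin-to-resorufin fluorescence, excitation 544, emission 590 nm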
TNAP act hiacc: TNAP (human) activation, high acceptor; purified TNAP, CDP-star luminescence, 1 M DEA, 30 min; hits give high values; 0 = EDTA background, 1 = DMSO-only activity; AID 1136; activation factor at 20 µM; 200,000 tested, under 10 active;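 active means activation factor at least 2 at 20 µM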
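Assay system: human TNAP; Input: enzyme diluted 1/800 final; Reagent: CDP-star luminogenic substrate at 100 µM final; Timing: 30 min, room temperature; Signal: luminescence; Evaluation: TNAP activation factor scaled between EDTA and DMSO control wells.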
TNAP inh noacc: TNAP (human) inhibition, acceptor-free conditions | actives 0.26% (n = 200,000) | inhibition, % at 20 µM | P05186 | purified TNAP, CDP-star luminescence, 30 min;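 active means tissue-nonspecific alkaline phosphatase inhibition above about 50% at 20 µM in the single-dose screen, limit read from the data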;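 further: 0% = DMSO negative control and 100% = EDTA positive control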
The depositor's hits bear a star.

SMILES | PMI act | TNAP inh hiacc | PMI act hi M6P | TNAP act hiacc | TNAP inh noacc
O=c1c2ccccc2cnn1Cc1n[nH]c(=S)n1-c1cc(Cl)cc(Cl)c1 | 0.9 | 7 | 0.9 | 0.9 | 61*
NC(=NC1CCCCC1)c1ccc([N+](=O)[O-])cc1 | 1.2 | -16 | 1.2 | 1.2 | -10
CCn1c(=S)ccc2ccc(OC)cc21 | 1.6 | -5 | 2* | 1.1 | -15
Clc1ccccc1-c1nc(-c2ccccc2)n[nH]1 | 1 | 3 | 1 | 1 | 91*
COc1ccc(-c2cc(-c3cc(C)ccc3O)[nH]n2)cc1 | 0.9 | -6 | 0.9 | 1.1 | -30
Nc1nc(Cl)cc(N2CCC(c3cc(-c4ccc(Cl)cc4Cl)n[nH]3)CC2)n1 | 0.9 | -1 | 0.9 | 1 | 56*
CCOC(=O)C(NS(=O)(=O)c1ccccc1)(C(F)(F)F)P(=O)(OCC(C)C)OCC(C)C (stereo not drawn) | 1.8 | -2 | 2* | 1 | -24
CC(=O)c1sc2nc(-c3cccs3)ccc2c1N | 1.7 | -10 | 2.1* | 1.1 | 12
CN(C)c1ccc(CNc2nc(-c3ccccc3)nn2S(C)(=O)=O)cc1 | 1 | -5 | 0.9 | 1 | -9
CC(C)c1ccc(/C=N/Nc2ccc(C(=O)O)cc2)cc1 | 1.8 | 1 | 2.5* | 1 | -8
Cc1ccc(N/N=C/c2c(O)cc(C)oc2=O)cc1 | 1.4 | -4 | 2.2* | 1 | -9
Cc1ccc(Sc2ccc(CN3CCCCC3)cc2[N+](=O)[O-])cc1 | 1 | 31 | 1 | 0.7 | -7
CN1C(=O)/C(=C/c2ccccc2OCc2ccc(F)cc2)N(C)C1=S | 0.8 | 2 | 0.9 | 1 | -15
COc1ccc(/C=C(/C(=O)c2ccc(Cl)cc2Cl)n2cncn2)cc1 | 1.1 | -1 | 1.1 | 1 | 0
CCOc1ccc(C(c2c(C)[nH][nH]c2=O)c2c(C)[nH][nH]c2=O)cc1OC | 0.7 | 65* | 0.6 | 0.4 | 47
COc1ccc(-c2nc(N)n[nH]2)cc1 | 0.9 | -3 | 1 | 1 | 63*
COc1ccc(-c2cc(C(=O)O)[nH]n2)cc1OC | 0.9 | -3 | 0.9 | 1 | -2
O=C1OCCC1Sc1nnc(-c2cccc(Br)c2)o1 (stereo not drawn) | 0.9 | -5 | 1 | 1.1 | -15
CCOC(=O)c1cc(-c2cccc([N+](=O)[O-])c2)n[nH]1 | 0.9 | -2 | 0.9 | 1 | 62*
O=C(NNC(=O)c1ccc(O)cc1O)c1ccc(Cl)cc1 | 1 | 0 | 1 | 1 | 76*
O=C(N/N=C/c1ccco1)c1cc(-c2cccc3ccccc23)n[nH]1 | 0.9 | 4 | 1 | 1 | 27
N#CCCN/N=C(/Cc1nc2ccccc2[nH]1)c1ccc(Cl)cc1 | 0.9 | 0 | 1 | 1 | -6
COc1ccc(-c2cc(C(=O)NN)[nH]n2)cc1OC | 1 | 4 | 1 | 1 | 30
CCOCCCNC(=S)NCCCNc1nc2c(C)cc(C)cc2cc1C#N | 1.7 | -13 | 2.1* | 1.1 | -38
COc1ccc(CNC(=O)COC(=O)c2n[nH]c3ccccc23)cc1OC | 1.2 | 1 | 1.2 | 1 | 43
SMILES | PMI act | TNAP inh hiacc | PMI act hi M6P | TNAP act hiacc | TNAP inh noacc
COc1cccc(/C=N/NC(=O)c2cc(-c3cccn3C)n[nH]2)c1O | 0.9 | 2 | 1.2 | 1 | -157
CC(=O)/C(=N/Nc1cccc(C)c1)N1CCOCC1 | 1.7 | -2 | 2.2* | 1 | -8
c1ccc(-c2cn3nc4c(nc3n2)CCCC4)cc1 | 1.5 | -2 | 1.8 | 1 | -32
COc1ccccc1N1CCN(C(=O)CSc2nc(-c3ccccc3)cc(=O)[nH]2)CC1 | 1 | -2 | 1.1 | 1 | -11
Oc1ccc(N=Nc2n[nH]c(-c3ccc(Cl)cc3)n2)cc1 | 1 | 26 | 0.9 | 0.7 | 69*
CCc1ccc(/C(C)=N\Nc2ccc([N+](=O)[O-])cc2)cc1 | 0.8 | 15 | 0.8 | 0.9 | 13
COc1ccc(-c2cc(C(=O)O)nc3ccc4ccccc4c23)cc1OC | 1.2 | -7 | 1 | 1.1 | -20
COc1ccc2nc(C)cc(SCC(=O)N/N=C/c3ccc(O)c(O)c3)c2c1 | 0.7 | 20 | 1.1 | 0.8 | 76*
C/C(=N\Nc1ccc([N+](=O)[O-])cc1)c1ccc(N)cc1 | 1.7 | 10 | 2.3* | 0.9 | 20
Cc1nc(CC(=O)c2ccc(O)cc2O)cs1 | 1 | -1 | 1 | 1 | 3
CCOCCCNS(=O)(=O)c1ccc(NC(=O)c2ccc(OC)c([N+](=O)[O-])c2)cc1 | 1 | 0 | 1 | 1 | -11
Cc1ccc(S(=O)(=O)N/N=C/c2ccc(OS(=O)(=O)c3ccc(C)c([N+](=O)[O-])c3)cc2)cc1 | 1 | -4 | 1.2 | 1 | -11
CC(C)CSC1=NSC2=NC(=O)/C(=C\c3coc4ccccc4c3=O)C(=N)N12 | 1.6 | 6 | 2* | 0.9 | 13
CS(=O)(=O)c1ccc(-c2nnn(CC(N)=O)n2)cc1 | 1 | -4 | 1 | 1 | -11
CCOc1ccc(-n2c(=O)cc(N3CCN(c4ccccc4)CC3)[nH]c2=O)cc1 | 1 | -2 | 1 | 1 | -9
C/C(=N\OC(=O)c1ccc(OC(C)C)cc1)c1ccc(C)c(C)c1 | 0.9 | -3 | 0.9 | 1 | -15
CCN/N=C(\Cc1nc2ccccc2[nH]1)c1ccccc1 | 1 | 2 | 0.9 | 1 | -9
O=C(N/N=C/c1ccco1)c1cc(-c2ccccc2)n[nH]1 | 0.9 | 22 | 0.9 | 0.8 | 93*
Cc1cc(O)c(/C=N/Nc2ccc(F)cc2)c(=O)o1 | 1.7 | -4 | 2.3* | 1 | -14
Cc1nc(SCCC(C)C)c([N+](=O)[O-])[nH]1 | 1.6 | 0 | 1.6 | 1 | 9
Clc1cncc(Cl)c1NNc1c2ccccc2nc2ccccc12 | 1.6 | 8 | 2.2* | 0.9 | 8
C/C(=N\Nc1ccccc1)c1c(O)cc(C)oc1=O | 1.9 | -2 | 2.6* | 1 | -4
Cc1ccc(-c2nnc(Nc3ccc4c(c3)OCO4)c3ccccc23)cc1S(N)(=O)=O | 0.8 | 17 | 0.8 | 0.8 | 79*
Cc1cc(SCC(=O)N/N=C/c2ccc(O)c(O)c2)c(C)cc1Br | 0.8 | 12 | 0.8 | 0.9 | 50*
COc1ccc(-c2[nH]nc3oc(=O)cc(C)c23)cc1 | 0.9 | 8 | 0.9 | 0.9 | 90*
Cc1noc(C)c1CSc1nnc(-c2ccccc2)o1 | 0.9 | -6 | 0.9 | 1.1 | -1
C/C(=N\Nc1ccc(F)cc1F)c1ccccc1O | 1.7 | -4 | 2.3* | 1 | -11
Nc1c(C(=O)O)sc2nc(-c3ccccc3)c3c(c12)CCCC3 | 1.5 | 3 | 2.2* | 1 | 2
